Values after ≈ are worked out from the molar mass of the structure shown.
Columns and labels:
Escherichia coli = test: Antimicrobial activity against Escherichia coli ATCC 25922 by twofold broth dilution method; format: functional
Outline: (§1)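 Two-fold broth dilution in 96-well micro-test plates, following NCCLS recommendations. Enoxacin and Chloromycin served as positive controls for bacteria, and Fluconazole for fungi. The read-out is the MIC in µg/mL.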

Shigella dysenteriae = test: Antimicrobial activity against Shigella dysenteriae ATCC 49550 by twofold broth dilution method; format: functional
Outline: (§2)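 Antibacterial MIC, determined by two-fold serial broth dilution following the NCCLS-recommended method. Clinical antimicrobial drugs were run alongside as positive controls.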

Micrococcus luteus = test: Antimicrobial activity against Micrococcus luteus ATCC 4698 by twofold broth dilution method; format: functional; outline: as §1
Bacillus subtilis = test: Antimicrobial activity against Bacillus subtilis ATCC 6633 by twofold broth dilution method; format: functional; outline: as §1
Salmonella typhi = test: Antimicrobial activity against Salmonella typhi ATCC 9484 by twofold broth dilution method; format: functional, Salmonella enterica subsp. enterica serovar Typhi; conditions: Salmonella enterica; outline: as §2
Staphylococcus aureus [1] = test: Antimicrobial activity against methicillin-resistant Staphylococcus aureus N 315 by twofold broth dilution method; format: functional; outline: as §2
Candida albicans = test: Antifungal activity against Candida albicans ATCC 76615 by twofold broth dilution method; format: functional; outline: as §1
Proteus vulgaris = test: Antimicrobial activity against Proteus vulgaris ATCC 6896 by twofold broth dilution method; format: functional; outline: as §1
Staphylococcus aureus [2] = test: Antimicrobial activity against Staphylococcus aureus ATCC 25923 by twofold broth dilution method; format: functional; outline: as §1
Saccharomyces cerevisiae = test: Antifungal activity against Saccharomyces cerevisiae ATCC 9763 by twofold broth dilution method; format: functional; outline: as §1
Aspergillus fumigatus = test: Antifungal activity against Aspergillus fumigatus ATCC 96918 by twofold broth dilution method; format: functional; outline: as §1

SMILES | MIC (Escherichia coli) [µg/mL] | MIC (Shigella dysenteriae) [µg/mL] | MIC (Micrococcus luteus) [µg/mL] | MIC (Bacillus subtilis) [µg/mL] | MIC (Salmonella typhi) [µg/mL] | MIC (Staphylococcus aureus [1]) [µg/mL] | MIC (Candida albicans) [µg/mL] | MIC (Proteus vulgaris) [µg/mL] | MIC (Staphylococcus aureus [2]) [µg/mL] | MIC (Saccharomyces cerevisiae) [µg/mL] | MIC (Aspergillus fumigatus) [µg/mL]
Cc1cc(=O)oc2cc(OCCCCCBr)cc(OCCCCCBr)c12 | 512 (≈ 1040 µM) | 256 (≈ 522 µM) | 128 (≈ 261 µM) | 128 (≈ 261 µM) | 256 (≈ 522 µM) | 256 (≈ 522 µM) | 128 (≈ 261 µM) | 256 (≈ 522 µM) | 128 (≈ 261 µM) | 256 (≈ 522 µM) | 128 (≈ 261 µM)
Cc1cc(=O)oc2cc(OCCCCBr)ccc12 | 256 (≈ 823 µM) | 512 (≈ 1650 µM) | 128 (≈ 411 µM) | 128 (≈ 411 µM) | 256 (≈ 823 µM) | 256 (≈ 823 µM) | 128 (≈ 411 µM) | 256 (≈ 823 µM) | 128 (≈ 411 µM) | 256 (≈ 823 µM) | 512 (≈ 1650 µM)
Cc1cc(=O)oc2cc(OCc3ccc(COc4ccc5c(C)cc(=O)oc5c4)cc3)ccc12 | > 512 | > 512 | > 512 | > 512 | > 512 | > 512 | > 512 | > 512 | > 512 | 512 (≈ 1130 µM) | > 512
Cc1cc(=O)oc2cc(OCCCCCCBr)cc(OCCCCCCBr)c12 | 512 (≈ 988 µM) | 512 (≈ 988 µM) | 128 (≈ 247 µM) | 128 (≈ 247 µM) | 512 (≈ 988 µM) | 512 (≈ 988 µM) | 128 (≈ 247 µM) | 512 (≈ 988 µM) | 256 (≈ 494 µM) | 128 (≈ 247 µM) | 128 (≈ 247 µM)
Cc1cc(=O)oc2cc(OCc3ccc(Cn4cncn4)cc3)ccc12 | 64 (≈ 184 µM) | 64 (≈ 184 µM) | 32 (≈ 92.1 µM) | 32 (≈ 92.1 µM) | 64 (≈ 184 µM) | 64 (≈ 184 µM) | 32 (≈ 92.1 µM) | 64 (≈ 184 µM) | 32 (≈ 92.1 µM) | 64 (≈ 184 µM) | 64 (≈ 184 µM)
Cc1cc(=O)oc2cc(OCCCCCCOc3ccc4c(C)cc(=O)oc4c3)ccc12 | 256 (≈ 589 µM) | 512 (≈ 1180 µM) | 128 (≈ 295 µM) | 128 (≈ 295 µM) | 512 (≈ 1180 µM) | 512 (≈ 1180 µM) | 512 (≈ 1180 µM) | 256 (≈ 589 µM) | 256 (≈ 589 µM) | 256 (≈ 589 µM) | 512 (≈ 1180 µM)
Cc1cc(=O)oc2cc(OCCCCBr)cc(OCCCCBr)c12 | 512 (≈ 1110 µM) | 256 (≈ 554 µM) | 256 (≈ 554 µM) | 128 (≈ 277 µM) | 256 (≈ 554 µM) | 512 (≈ 1110 µM) | 128 (≈ 277 µM) | 256 (≈ 554 µM) | 256 (≈ 554 µM) | 256 (≈ 554 µM) | 256 (≈ 554 µM)
Cc1cc(=O)oc2cc(OCCCCn3cncn3)cc(OCCCCn3cncn3)c12.Cl | 1 | 1 | 1 | 1 | 1 | 2 | 1 | 2 | 1 | 2 | 2
Cc1cc(=O)oc2cc(O)cc(O)c12 [5,7-DIHYDROXY-4-METHYLCOUMARIN] | 128 (≈ 666 µM) | 256 (≈ 1330 µM) | 64 (≈ 333 µM) | 64 (≈ 333 µM) | 256 (≈ 1330 µM) | 64 (≈ 333 µM) | 64 (≈ 333 µM) | 128 (≈ 666 µM) | 32 (≈ 167 µM) | 256 (≈ 1330 µM) | 256 (≈ 1330 µM)
Cc1cc(=O)oc2cc(O)ccc12 [HYMECROMONE] | 128 (≈ 727 µM) | 512 (≈ 2910 µM) | 32 (≈ 182 µM) | 32 (≈ 182 µM) | 128 (≈ 727 µM) | 64 (≈ 363 µM) | 64 (≈ 363 µM) | 256 (≈ 1450 µM) | 32 (≈ 182 µM) | 128 (≈ 727 µM) | 128 (≈ 727 µM)
Cc1cc(=O)oc2cc(OCCCCCn3cncn3)cc(OCCCCCn3cncn3)c12 | 8 (≈ 17.1 µM) | 4 (≈ 8.57 µM) | 4 (≈ 8.57 µM) | 4 (≈ 8.57 µM) | 4 (≈ 8.57 µM) | 8 (≈ 17.1 µM) | 2 (≈ 4.29 µM) | 4 (≈ 8.57 µM) | 2 (≈ 4.29 µM) | 4 (≈ 8.57 µM) | 32 (≈ 68.6 µM)
Cc1cc(=O)oc2cc(OCCCCCBr)ccc12 | 512 (≈ 1570 µM) | 256 (≈ 787 µM) | 256 (≈ 787 µM) | 128 (≈ 394 µM) | 512 (≈ 1570 µM) | 256 (≈ 787 µM) | 128 (≈ 394 µM) | 512 (≈ 1570 µM) | 128 (≈ 394 µM) | 512 (≈ 1570 µM) | 256 (≈ 787 µM)
Cc1cc(=O)oc2cc(OCc3ccc(CBr)cc3)cc(OCc3ccc(CBr)cc3)c12 | 512 (≈ 917 µM) | 512 (≈ 917 µM) | 256 (≈ 459 µM) | 128 (≈ 229 µM) | 256 (≈ 459 µM) | 512 (≈ 917 µM) | 256 (≈ 459 µM) | 512 (≈ 917 µM) | 256 (≈ 459 µM) | 256 (≈ 459 µM) | 256 (≈ 459 µM)
Cc1cc(=O)oc2cc(OCCCCn3cncn3)ccc12 | 8 (≈ 26.7 µM) | 16 (≈ 53.5 µM) | 4 (≈ 13.4 µM) | 2 (≈ 6.68 µM) | 16 (≈ 53.5 µM) | 8 (≈ 26.7 µM) | 2 (≈ 6.68 µM) | 16 (≈ 53.5 µM) | 2 (≈ 6.68 µM) | 4 (≈ 13.4 µM) | 16 (≈ 53.5 µM)
Cc1cc(=O)oc2cc(OCc3ccc(CBr)cc3)ccc12 | 512 (≈ 1430 µM) | 512 (≈ 1430 µM) | 256 (≈ 713 µM) | 256 (≈ 713 µM) | 512 (≈ 1430 µM) | 512 (≈ 1430 µM) | 256 (≈ 713 µM) | 512 (≈ 1430 µM) | 256 (≈ 713 µM) | 256 (≈ 713 µM) | 256 (≈ 713 µM)
Cc1cc(=O)oc2cc(OCCCCCCBr)ccc12 | 512 (≈ 1510 µM) | 512 (≈ 1510 µM) | 64 (≈ 189 µM) | 128 (≈ 377 µM) | 256 (≈ 755 µM) | 256 (≈ 755 µM) | 256 (≈ 755 µM) | 256 (≈ 755 µM) | 64 (≈ 189 µM) | 256 (≈ 755 µM) | 512 (≈ 1510 µM)
Cc1cc(=O)oc2cc(OCCCCCOc3ccc4c(C)cc(=O)oc4c3)ccc12 | 256 (≈ 609 µM) | 512 (≈ 1220 µM) | 128 (≈ 304 µM) | 256 (≈ 609 µM) | 512 (≈ 1220 µM) | 256 (≈ 609 µM) | 512 (≈ 1220 µM) | 512 (≈ 1220 µM) | 128 (≈ 304 µM) | 256 (≈ 609 µM) | 512 (≈ 1220 µM)
Cc1cc(=O)oc2cc(OCc3ccc(Cn4cncn4)cc3)ccc12.Cl | 16 | 16 | 8 | 8 | 16 | 16 | 8 | 16 | 8 | 16 | 16
Cc1cc(=O)oc2cc(OCCCCn3cncn3)cc(OCCCCn3cncn3)c12 | 1 (≈ 2.28 µM) | 1 (≈ 2.28 µM) | 1 (≈ 2.28 µM) | 2 (≈ 4.56 µM) | 1 (≈ 2.28 µM) | 2 (≈ 4.56 µM) | 1 (≈ 2.28 µM) | 2 (≈ 4.56 µM) | 1 (≈ 2.28 µM) | 2 (≈ 4.56 µM) | 4 (≈ 9.12 µM)
Cc1cc(=O)oc2cc(OCCCCCCn3cncn3)ccc12 | 32 (≈ 97.7 µM) | 32 (≈ 97.7 µM) | 8 (≈ 24.4 µM) | 8 (≈ 24.4 µM) | 32 (≈ 97.7 µM) | 16 (≈ 48.9 µM) | 16 (≈ 48.9 µM) | 32 (≈ 97.7 µM) | 8 (≈ 24.4 µM) | 32 (≈ 97.7 µM) | 32 (≈ 97.7 µM)
OC(Cn1cncn1)(Cn1cncn1)c1ccc(F)cc1F [FLUCONAZOLE] |  |  |  |  |  |  | 1 (≈ 3.27 µM) |  |  | 2 (≈ 6.53 µM) | 128 (≈ 418 µM)
Cc1cc(=O)oc2cc(OCCCCOc3ccc4c(C)cc(=O)oc4c3)ccc12 | 256 (≈ 630 µM) | 512 (≈ 1260 µM) | 128 (≈ 315 µM) | 128 (≈ 315 µM) | 256 (≈ 630 µM) | 512 (≈ 1260 µM) | 512 (≈ 1260 µM) | 256 (≈ 630 µM) | 128 (≈ 315 µM) | 256 (≈ 630 µM) | 512 (≈ 1260 µM)
O=C(N[C@H](CO)[C@H](O)c1ccc([N+](=O)[O-])cc1)C(Cl)Cl [CHLORAMPHENICOL] | 8 (≈ 24.8 µM) | 4 (≈ 12.4 µM) | ≤ 4 | 8 (≈ 24.8 µM) | 4 (≈ 12.4 µM) | 16 (≈ 49.5 µM) |  | 8 (≈ 24.8 µM) | 4 (≈ 12.4 µM) |  | 
Cc1cc(=O)oc2cc(OCCCCCCn3cncn3)cc(OCCCCCCn3cncn3)c12 | 8 (≈ 16.2 µM) | 8 (≈ 16.2 µM) | 8 (≈ 16.2 µM) | 4 (≈ 8.09 µM) | 16 (≈ 32.3 µM) | 16 (≈ 32.3 µM) | 4 (≈ 8.09 µM) | 8 (≈ 16.2 µM) | 8 (≈ 16.2 µM) | 4 (≈ 8.09 µM) | 32 (≈ 64.7 µM)
Cc1cc(=O)oc2cc(OCCCCCn3cncn3)ccc12 | 32 (≈ 102 µM) | 32 (≈ 102 µM) | 8 (≈ 25.5 µM) | 4 (≈ 12.8 µM) | 16 (≈ 51.1 µM) | 16 (≈ 51.1 µM) | 8 (≈ 25.5 µM) | 32 (≈ 102 µM) | 4 (≈ 12.8 µM) | 16 (≈ 51.1 µM) | 16 (≈ 51.1 µM)
Cc1cc(=O)oc2cc(OCc3ccc(Cn4cncn4)cc3)cc(OCc3ccc(Cn4cncn4)cc3)c12 | 64 (≈ 120 µM) | 64 (≈ 120 µM) | 64 (≈ 120 µM) | 64 (≈ 120 µM) | 32 (≈ 59.9 µM) | 64 (≈ 120 µM) | 32 (≈ 59.9 µM) | 32 (≈ 59.9 µM) | 32 (≈ 59.9 µM) | 32 (≈ 59.9 µM) | 64 (≈ 120 µM)
CCn1cc(C(=O)O)c(=O)c2cc(F)c(N3CCNCC3)nc21 [ENOXACIN] | 1 (≈ 3.12 µM) | 1 (≈ 3.12 µM) | ≤ 1 | 1 (≈ 3.12 µM) | 2 (≈ 6.24 µM) | 4 (≈ 12.5 µM) |  | 1 (≈ 3.12 µM) | 1 (≈ 3.12 µM) |  | 
Cc1cc(=O)oc2cc(OCCCCn3cncn3)ccc12.Cl | 4 | 16 | 2 | 2 | 16 | 8 | 2 | 8 | 2 | 4 | 8
Cc1cc(=O)oc2cc(OCc3ccc(Cn4cncn4)cc3)cc(OCc3ccc(Cn4cncn4)cc3)c12.Cl | 8 | 16 | 16 | 16 | 16 | 16 | 8 | 16 | 8 | 16 | 16

Reference: ChEMBL document CHEMBL1667774, “Synthesis and evaluation of a class of new coumarin triazole derivatives as potential antimicrobial agents” (2011)
